Assay results published in paper PMC3601557 (Chemistry & biology, 2012).
Entries after “also recorded” stand apart in the source; their conditions may differ.

Legend:
[1] = tested on: P. falciparum D10 parasites; assay: P. falciparum replication assay; assay type: cell-based
[2] = tested on: P. falciparum ring stage parasites (food vacuole); assay: Phenotypic characterization of treated ring stage parasites; assay type: cell-based; settings: 24 hr, Giemsa smears
Summary of the method: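 Synchronized ring-stage cultures (2% parasitemia) were treated with a range of test compound concentrations or DMSO for 24 hr. Morphology was then examined on Giemsa-stained thin blood smears, and the food vacuole defect was scored as enlargement of this acidic organelle.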

FP2, FP2′, and FP3 = assay: Competitive ABPP with Cy5-DCG-04 in parasite lysates; assay type: biochemical, P. falciparum; settings: D10 lysates, 30 min preincubation, 1 µM Cy5-DCG-04 1 hr
FP1 [3] = target: T1, FP1 (Plasmodium falciparum, UniProt P25805); assay: Competitive ABPP with Cy5-DCG-04 in parasite lysates; assay type: biochemical, P. falciparum; settings: D10 lysates, 30 min preincubation, 1 µM Cy5-DCG-04 1 hr
T1 sequence (P25805 333-569): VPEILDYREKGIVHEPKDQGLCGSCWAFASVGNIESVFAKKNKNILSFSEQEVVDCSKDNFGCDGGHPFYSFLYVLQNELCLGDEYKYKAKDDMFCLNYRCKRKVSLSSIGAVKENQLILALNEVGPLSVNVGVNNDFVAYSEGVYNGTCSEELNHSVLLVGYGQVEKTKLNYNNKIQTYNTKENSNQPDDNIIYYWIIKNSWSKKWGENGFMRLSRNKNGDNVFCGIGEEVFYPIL
Summary of the method: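 Trophozoites were harvested 36 hr post-invasion, freed from RBCs with saponin, and extracted in PBS with 1% NP40. Soluble lysate was diluted 1:10 in acetate buffer (50 mM sodium acetate, 5 mM MgCl2, 5 mM DTT) and pretreated 30 min with test compound over a concentration range. Then 1 µM Cy5-DCG04 was added for 1 hr. Reactions were boiled in loading buffer, resolved by SDS-PAGE, and scanned for in-gel fluorescence.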

FP1 [4] = target: T1, FP1; assay: Falcipain inhibition in living parasites; assay type: cell-based, P. falciparum
DPAP1 = target: T2, DPAP1 (Plasmodium falciparum, UniProt Q8IIJ9); assay: Competitive ABPP with Cy5-DCG-04, DPAP1 labeling; assay type: cell-based, P. falciparum
T2 sequence (Q8IIJ9 370-599 limits assumed): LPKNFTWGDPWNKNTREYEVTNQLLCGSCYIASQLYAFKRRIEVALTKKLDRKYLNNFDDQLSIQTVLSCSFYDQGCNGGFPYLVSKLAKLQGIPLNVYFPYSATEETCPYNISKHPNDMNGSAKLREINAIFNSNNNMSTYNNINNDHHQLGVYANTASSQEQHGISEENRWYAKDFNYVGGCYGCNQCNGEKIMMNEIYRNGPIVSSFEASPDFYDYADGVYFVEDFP
T2 sequence (Q8IIJ9 600-700 limits assumed): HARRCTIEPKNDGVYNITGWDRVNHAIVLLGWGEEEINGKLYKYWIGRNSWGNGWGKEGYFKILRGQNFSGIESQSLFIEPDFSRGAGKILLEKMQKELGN
T2 sequence (Q8IIJ9 28-209 limits assumed): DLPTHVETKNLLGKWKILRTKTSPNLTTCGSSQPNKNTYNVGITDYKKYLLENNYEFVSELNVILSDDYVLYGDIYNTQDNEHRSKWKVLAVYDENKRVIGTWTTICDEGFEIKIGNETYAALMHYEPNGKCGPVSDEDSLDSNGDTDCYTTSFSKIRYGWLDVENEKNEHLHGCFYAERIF
Summary of the method: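 A P. falciparum culture at 20% parasitemia and 2% hematocrit was exposed to graded test compound for 1 hr. Aliquots were lysed with 0.15% saponin in PBS. Parasite pellets were labelled for 1 hr with 1 µM Cy5-DCG04 in acetate buffer containing 1% NP40. After SDS-PAGE, DPAP1 band fluorescence was quantified and fitted to a sigmoidal dose-response curve to give IC50.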

DPAP3 = assay: Competitive ABPP with DPAP activity-based probe FY01; assay type: biochemical, P. falciparum; settings: competitive ABPP with FY01, Figure S3
[5] = target: T3, recombinantly produced FP2 (Plasmodium falciparum, UniProt Q8I6U4); assay: Kinetics of substrate turnover inhibition; assay type: biochemical, P. falciparum
T3 sequence (Q8I6U4 244-484): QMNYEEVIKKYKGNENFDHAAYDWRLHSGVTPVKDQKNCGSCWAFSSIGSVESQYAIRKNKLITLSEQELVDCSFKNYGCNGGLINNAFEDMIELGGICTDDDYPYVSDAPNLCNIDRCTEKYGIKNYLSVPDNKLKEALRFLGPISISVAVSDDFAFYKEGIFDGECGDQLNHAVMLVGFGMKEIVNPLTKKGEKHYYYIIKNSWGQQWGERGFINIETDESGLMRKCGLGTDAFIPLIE
Summary of the method: (§1)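 Fluorescence (ex 350 nm, em 460 nm) was followed for 2 hr at several inhibitor concentrations. Turnover relative to DMSO controls (v/v0) was fitted to an irreversible inhibition model; ki = kobs/[I].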

[6] = target: T4, recombinantly produced FP3 (Plasmodium falciparum, UniProt Q8IIL0); assay: Kinetics of substrate turnover inhibition; assay type: biochemical, P. falciparum
T4 sequence (Q8IIL0 243-492): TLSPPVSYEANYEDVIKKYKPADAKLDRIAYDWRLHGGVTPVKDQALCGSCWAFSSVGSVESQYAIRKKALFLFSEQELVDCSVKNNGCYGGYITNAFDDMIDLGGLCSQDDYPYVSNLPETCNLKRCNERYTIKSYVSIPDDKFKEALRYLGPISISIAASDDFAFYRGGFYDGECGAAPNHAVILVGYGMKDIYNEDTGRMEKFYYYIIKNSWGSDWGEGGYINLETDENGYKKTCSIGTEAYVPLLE
Summary of the method: as §1

cathepsin L = cathepsin L (Mus musculus, UniProt P06797); assay type: cell-based; settings: mouse macrophages, 0.5 µM
Summary of the method: (§2)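 Bone marrow-derived mouse macrophages were preincubated with 0.5 or 5 µM test compound. Residual protease activity was then read in protein extracts by labelling with either a broad papain-like cysteine protease activity-based probe (cathepsins) or a proteasome-specific activity-based probe (proteasome).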

[7] = tested on: cathepsins B, H, S, and Z; assay type: cell-based; settings: mouse macrophages, 5 µM
Summary of the method: as §2

proteasome = assay type: cell-based; settings: mouse macrophages preincubated with 0.5 µM and 5 µM
Summary of the method: as §2

[8] = tested on: proteins in the 28 kDa region (food vacuole falcipains); assay: Labeling of intact schizonts with rhodamine probes; assay type: cell-based, P. falciparum; settings: pretreatment with 10 µM nonfluorescent compound, then 10 µM RhSym4 1 hr
Summary of the method: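 Purified schizonts were pretreated with 10 µM nonfluorescent competitor or DMSO. They were then incubated 1 hr with 10 µM rhodamine-tagged probe in PBS. Samples were boiled in loading buffer, proteins resolved by SDS-PAGE, and labelled bands detected by flatbed fluorescence scanning.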

red blood cells (RBCs) = settings: even at the highest tested concentrations (>25 µM); ref Conroy et al., 2010; cited from earlier work

cathepsin L, sequence (P06797 114-334): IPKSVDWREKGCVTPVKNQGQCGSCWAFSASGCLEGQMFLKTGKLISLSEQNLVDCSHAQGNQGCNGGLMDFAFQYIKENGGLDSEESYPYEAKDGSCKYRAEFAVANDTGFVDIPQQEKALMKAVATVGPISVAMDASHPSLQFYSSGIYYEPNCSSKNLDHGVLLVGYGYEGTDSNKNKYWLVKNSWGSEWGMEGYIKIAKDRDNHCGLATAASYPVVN

In the case of `CC[C@H](C)[C@@H](C(=O)O[C@@H](CC(C)C)C(=O)N[C@@H](CC(C)C)C(=O)N[C@@H](C)/C=C/C(=O)N1C(=O)C=C(OC)[C@@H]1C)N(C)C` [Sym4, symplostatin 4], the “fold higher concentration for parasite killing than for food vacuole defect” value ([1]; EC50 0.7 µM versus 0.1 µM) is reported as 7 fold, the “fold more potent than Sym4^mmp → Ala (EC50)” value ([1]; replication assay, 75 hr) is reported as 40 fold and the “concentration causing swollen food vacuole phenotype” value [2] is reported as 0.1 µM. For the same compound, the “concentration inhibiting Cy5-DCG-04 labeling of FP2, FP2′, and FP3” value (FP2, FP2′, and FP3) was 1.5 nM, the “concentration inhibiting Cy5-DCG-04 labeling of FP1” value (FP1 [3]) was > 1.6 µM and the IC50 (FP1 [4]) was 140 ± 23 nM. For the same compound, the “inhibition of DPAP1” value (DPAP1; competitive ABPP with Cy5-DCG04, Figure 4) was “neither DPAP1 (Figure 4) nor DPAP3 (Figure S3) is inhibited”, the “inhibition of DPAP1” value (DPAP1; living parasites, 1 hr, at 1 µM) was “did not inhibit” and the “inhibition of DPAP3” value (DPAP3) was “neither DPAP1 (Figure 4) nor DPAP3 (Figure S3) is inhibited”. The mode of inhibition [5] was “irreversible inhibitor”, the mode of inhibition [6] was “irreversible inhibitor” and the “inhibition of cathepsin L” value (cathepsin L) was “inhibit; also recorded: inhibits a large portion”. The “inhibition of cathepsins B, H, S, and Z” value [7] was “also inhibited; also recorded: required ten times higher concentrations (i.e., 5 µM) to reach the same inhibition level”, the “inhibition of the proteasome” value (proteasome) was “did not inhibit; also recorded: does not inhibit” and the “competition of RhSym4 labeling” value [8] was “sensitive to preincubation”. The “lysis of red blood cells” value (red blood cells (RBCs)) was “no lysis”.
